ChEMBL document CHEMBL2380254, “Optimization of tocotrienols as antiproliferative and antimigratory leads” (Eur J Med Chem, 2013)

What was measured:
[1] = test system: MCF7; test: Antiproliferative activity against human MCF7 cells by MTT assay; format: functional, cell-based
Summary of the method: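 Cells plated at 8 × 10^3/well (MDA-MB-231) or 10^4/well (MCF7) in 96-well plates. Compounds fed in media with 5% FBS (MDA-MB-231) or 1% FBS (MCF7). MTT read-out of viable cells.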

[2] = test system: T47D; test: Growth inhibition of human T47D cells assessed as cell growth at 10 uM after 48 hrs by sulforhodamine B assay; format: functional; conditions: read-out: Activity
Summary of the method: (§1)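 Single-dose NCI-60 test at 10 µM. Cells were grown in RPMI 1640 with 5% FBS and 2 mM L-glutamine, preincubated 24 h, with T0 plates TCA-fixed. Exposure was 48 h at 37 °C, 5% CO2. Cells were fixed with cold TCA (final 10%, 4 °C, 60 min), stained with SRB and read at 515 nm. Percent growth was taken relative to T0 and untreated control; negative values denote cell kill.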

[3] = test system: MDA-MB-231; test: Growth inhibition of human MDA-MB-231 cells assessed as cell growth at 10 uM after 48 hrs by sulforhodamine B assay; format: functional; conditions: MDA-MB-231, 48 h, read-out: Activity
Summary of the method: (§2)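 Single-dose NCI-60 screen: adherent cells in RPMI 1640 with 5% FBS were exposed to 10 µM for 48 h at 37 °C after a 24 h preincubation. They were fixed in situ with cold TCA (10% final), stained with 0.4% SRB in 1% acetic acid, solubilized in 10 mM Tris base, and read at 515 nm. Percent growth was taken relative to time-zero and control plates.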

[4] = test system: 786-0; test: Growth inhibition of human 786-0 cells assessed as cell growth at 10 uM after 48 hrs by sulforhodamine B assay; format: functional; conditions: 786-0, 48 h, read-out: Activity
Summary of the method: (§3)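 NCI-60 single-dose screen at 10 µM: cells in RPMI 1640 with 5% FBS, preincubated 24 h, then exposed 48 h at 37 °C. TCA fixation (16% final for suspension cells), SRB staining, absorbance 515 nm. Percent growth relative to time-zero and untreated control plates; negative values indicate cell kill.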

[5] = test system: OVCAR-8; test: Growth inhibition of human OVCAR8 cells assessed as cell growth at 10 uM after 48 hrs by sulforhodamine B assay; format: functional; conditions: OVCAR-8, 48 h, read-out: Activity; summary of the method: as §2
[6] = test system: OVCAR-3; test: Growth inhibition of human OVCAR3 cells assessed as cell growth at 10 uM after 48 hrs by sulforhodamine B assay; format: functional; conditions: OVCAR-3, 48 h, read-out: Activity; summary of the method: as §2
[7] = test system: IGROV-1; test: Growth inhibition of human IGROV1 cells assessed as cell growth at 10 uM after 48 hrs by sulforhodamine B assay; format: functional; conditions: IGROV-1, 48 h, read-out: Activity; summary of the method: as §3
[8] = test system: UACC-62; test: Growth inhibition of human UACC62 cells assessed as cell growth at 10 uM after 48 hrs by sulforhodamine B assay; format: functional; conditions: UACC-62, 48 h, read-out: Activity; summary of the method: as §1
[9] = test system: SK-MEL-2; test: Growth inhibition of human SK-MEL-2 cells assessed as cell growth at 10 uM after 48 hrs by sulforhodamine B assay; format: functional; conditions: SK-MEL-2, 48 h, read-out: Activity; summary of the method: as §2
[10] = test system: U-251; test: Growth inhibition of human U251 cells assessed as cell growth at 10 uM after 48 hrs by sulforhodamine B assay; format: functional; conditions: U-251, 48 h, read-out: Activity; summary of the method: as §1
[11] = test system: SF-268; test: Growth inhibition of human SF268 cells assessed as cell growth at 10 uM after 48 hrs by sulforhodamine B assay; format: functional; conditions: SF-268, 48 h, read-out: Activity; summary of the method: as §2
[12] = test system: NCI-H460; test: Growth inhibition of human NCI-H460 cells assessed as cell growth at 10 uM after 48 hrs by sulforhodamine B assay; format: functional; conditions: NCI-H460, 48 h, read-out: Activity; summary of the method: as §2
[13] = test system: NCI-H226; test: Growth inhibition of human NCI-H226 cells assessed as cell growth at 10 uM after 48 hrs by sulforhodamine B assay; format: functional; conditions: NCI-H226, 48 h, read-out: Activity; summary of the method: as §2
[14] = test system: HOP-62; test: Growth inhibition of human HOP62 cells assessed as cell growth at 10 uM after 48 hrs by sulforhodamine B assay; format: functional; conditions: HOP-62, 48 h, read-out: Activity; summary of the method: as §3
[15] = test system: CCRF-CEM; test: Growth inhibition of human CCRF-CEM cells assessed as cell growth at 10 uM after 48 hrs by sulforhodamine B assay; format: functional; conditions: read-out: Activity; summary of the method: as §3
[16] = test system: MDA-MB-231; test: Growth inhibition of human MDA-MB-231 cells after 48 hrs by sulforhodamine B assay; format: functional; conditions: MDA-MB-231, 48 h
Summary of the method: (§4)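 NCI-60 panel cells grown in RPMI 1640 with 5% FBS and 2 mM L-glutamine, seeded at 5000–40,000 cells/well and preincubated 24 h. Five 10-fold dilutions (0.001–100 µM) from DMSO stocks were added for 48 h at 37 °C. Adherent cells were fixed with cold TCA (10% final) for 60 min at 4 °C, stained with 0.4% SRB, and read at 515 nm. GI50 was set where 100×(T−T0)/(C−T0)=50.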

[17] = test system: CAKI-1; test: Growth inhibition of human CAKI-1 cells after 48 hrs by sulforhodamine B assay; format: functional; conditions: CAKI-1, 48 h
Summary of the method: (§5)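 NCI-60 screen: cells in RPMI 1640 with 5% FBS and 2 mM glutamine, 5000–40,000 cells/well, preincubated 24 h. Five concentrations (10-fold dilutions; 100 to 0.001 µM) applied for 48 h at 37 °C. TCA fixation, SRB stain, absorbance at 515 nm. Time-zero plates included; GI50 where 100×(T−T0)/(C−T0)=50.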

[18] = test system: A498; test: Growth inhibition of human A498 cells after 48 hrs by sulforhodamine B assay; format: functional; conditions: A498, 48 h; summary of the method: as §5
[19] = test system: SNB-19; test: Growth inhibition of human SNB19 cells after 48 hrs by sulforhodamine B assay; format: functional; conditions: SNB-19, 48 h
Summary of the method: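 NCI-60 five-dose screen. Cells were grown in RPMI 1640 with 5% FBS and 2 mM L-glutamine, plated at 5000–40,000 cells/well and incubated 24 h before dosing, with T0 plates TCA-fixed. DMSO stocks were diluted to doses of […] and exposed 48 h at 37 °C, 5% CO2. Cells were fixed with cold TCA (final 10%, 60 min, 4 °C), stained with 0.4% SRB in 1% acetic acid for 10 min, solubilized in 10 mM trizma base and read at 515 nm. GI50 is where 100×(T−T0)/(C−T0)=50.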

[20] = test system: SF-295; test: Growth inhibition of human SF295 cells after 48 hrs by sulforhodamine B assay; format: functional; conditions: SF-295, 48 h; summary of the method: as §4
[21] = test system: HL-60(TB); test: Growth inhibition of human HL-60(TB) cells after 48 hrs by sulforhodamine B assay; format: functional; conditions: HL-60, 48 h
Summary of the method: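 HL-60(TB) cells (suspension) grown in RPMI 1640 with 5% FBS and 2 mM L-glutamine. They were plated and preincubated for 24 h, with T0 plates fixed at that point. Drug was given at five 10-fold dilutions for 48 h at 37 °C. Settled cells were fixed with TCA (16% final), stained with 0.4% SRB in 1% acetic acid and read at 515 nm. GI50 was taken where 100×(T−T0)/(C−T0)=50.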

Row | Structure (SMILES) | IC50 [1] [µM] | growth at 10 µM [2] [%] | growth at 10 µM [3] [%] | growth at 10 µM [4] [%] | growth at 10 µM [5] [%] | growth at 10 µM [6] [%] | growth at 10 µM [7] [%] | growth at 10 µM [8] [%] | growth at 10 µM [9] [%] | growth at 10 µM [10] [%] | growth at 10 µM [11] [%] | growth at 10 µM [12] [%] | growth at 10 µM [13] [%] | growth at 10 µM [14] [%] | growth at 10 µM [15] [%] | further results
1 | CC(C)=CCC/C(C)=C/CC/C(C)=C/CC[C@]1(C)CCc2cc(O)c(C)c(C)c2O1 [GAMMA-TOCOTRIENOL] | 7.1 | 82.5 | 108 | 114 | 112 | 110 | 96.3 | 108 | 91.3 | 102 | 108 | 105 | 90.8 | 108 | 84 | –
2 | COc1ccc(CCN2COc3c(C)c(C)c4c(c3C2)CC[C@@](C)(CC/C=C(\C)CC/C=C(\C)CCC=C(C)C)O4)cc1OC | > 20 | 98 | 96.1 | 94.9 | 101 | 105 | 87.4 | 96.5 | 120 | 88.4 | 94.8 | 103 | 97 | 85.7 | 78 | –
3 | CC(C)=CCC/C(C)=C/CC/C(C)=C/CC[C@]1(C)CCc2c3c(c(C)c(C)c2O1)OCN(CCCCCCCCCCO)C3 | 19.4 | 85.2 | 112 | 99.2 | 89.7 | 94.8 | 102 | 103 | 82.3 | 78.7 | 94.2 | 75.5 | 92.6 | 90 | 87.7 | –
4 | CC(C)=CCC/C(C)=C/CC/C(C)=C/CC[C@]1(C)CCc2c3c(c(C)c(C)c2O1)OCN(CCCCCCO)C3 | > 20 | 8.28 | 9.83 | 33.7 | 49.9 | – | -23.6 | 86.7 | 91.8 | -75.2 | 26 | 2.49 | 97.3 | -23.3 | 5.83 | GI50 [16]: 2.75 µM; GI50 [17]: 2.82 µM; GI50 [18]: 2.59 µM; GI50 [19]: 2.48 µM; GI50 [20]: 2.97 µM; GI50 [21]: 3.58 µM
5 | CC(C)=CCC/C(C)=C/CC/C(C)=C/CC[C@]1(C)CCc2c(CNCCc3ccc(O)cc3)c(O)c(C)c(C)c2O1 | – | 99.1 | 89.5 | 78.2 | 84.8 | 97.1 | 78.5 | 106 | 117 | 93 | 96.9 | 92.3 | 105 | 105 | 75.2 | –
6 | CC(C)=CCC/C(C)=C/CC/C(C)=C/CC[C@]1(C)CCc2c3c(cc(C)c2O1)OCN(CCCCCCCCCCCCO)C3 | > 20 | 78.5 | 99.8 | 97 | 11.7 | 89.5 | 72.5 | 67.2 | 15.3 | 59.1 | 98.7 | 48.2 | 80.6 | 86.9 | 13.6 | –
7 | CC(C)=CCC/C(C)=C/CC/C(C)=C/CC[C@]1(C)CCc2c3c(c(C)c(C)c2O1)OCN(CCCCCCCCCCCCO)C3 | > 20 | 95.8 | 119 | 110 | 100 | 109 | 102 | 89.5 | 76.8 | 90.3 | 116 | 103 | 93.3 | 104 | 95.2 | –
8 | CC(C)=CCC/C(C)=C/CC/C(C)=C/CC[C@]1(C)CCc2c3c(c(C)c(C)c2O1)OCN(CCc1ccc(O)cc1)C3 | 10.6 | 93.7 | 68.5 | 77.3 | 42.1 | 98.2 | 67.7 | 104 | 121 | 81.8 | 83.7 | 62.4 | 111 | 112 | 49.6 | –
9 | CC(C)=CCC/C(C)=C/CC/C(C)=C/CC[C@]1(C)CCc2c3c(cc(C)c2O1)OCN(CCCCCCCCCCO)C3 | 4.6 | 86.1 | 119 | 85.3 | 74.6 | 94.3 | 80.1 | 109 | 86.4 | 74 | 97.7 | 91.6 | 89.8 | 107 | 49.5 | –
10 | COc1ccc(CCNCc2c(O)c(C)c(C)c3c2CC[C@@](C)(CC/C=C(\C)CC/C=C(\C)CCC=C(C)C)O3)cc1OC | – | 83.2 | 78.6 | 78.1 | 66.8 | 101 | 71.5 | 98.3 | 113 | 83.7 | 98 | 73.4 | 106 | 115 | 75.3 | –
